# UPR CHOP act – apoptotic UPR (CHOP) activation | CHO-CHOP luciferase reporter, luminescence; percent of tunicamycin response over DMSO baseline | activation, % at 10 µM | actives 0.34% (n = 330,000);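 active means at 10 µM dose, activation of 40% or more, normalized to positive control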;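 further: 100% = tunicamycin at 10 µg/mL and 0% = DMSO alone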
#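 Test system: CHO-CHOP cells, stable luciferase reporter of PERK-eIF2a-CHOP signalling | Quantity: 500 CHO-CHOP cells per well | Buffer or medium: F12 plus 10% serum | Compound dosing: 10 µM single point, 0.5% DMSO | Schedule: 6 h compound treatment, 37 °C | Signal: Luciferase luminescence | Control set: Tunicamycin high control, DMSO low control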
# UPR XBP1 act – adaptive UPR (XBP1) activation. CHO-XBP1 luciferase reporter, IRE1-XBP1 UPR activation, luminescence; percent of tunicamycin response, DMSO as zero. actives 0.33% (n = 330,000). activation, % at 20 µM;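 active means versus positive control, 20 µM dose yields 30% or more activation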;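 further: 100% = tunicamycin at 10 µg/mL and 0% = DMSO only wells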
#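 incubation = overnight seeding at 37 °C, 6 h compound treatment at 37 °C | assay system = CHO-XBP1 cells stably carrying IRE1-XBP1-driven luciferase reporter | input = 1000 cells per well | detection = luciferase luminescence | dosing = single point, 20 µM final compound, 1% DMSO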
# CSC inhib – cancer stem cell inhibition | inhibition, % at 7.5 µM | AID 2717 | cancer stem cell-like cells viability, luminescence | actives 1.1% (n = 300,000); in the data active means inhibition above about 75%; tested in HMLE shEcad cells
# Beta apoptosis – blocks beta cell apoptosis | INS-1E cytokine-induced death, ATP luminescence, 48 h; percent of positive-control rescue, neutral wells zero | protection from apoptosis, % (concentration not given with the values) | actives 0.8% (n = 300,000) | AID 435005;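 active means Every replicate reaches about 75%, or at least half do and their mean reaches it too, limit read from the data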;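 further: 0% = cytokine-treated negative control wells and 100% = positive control rescue; higher means more ATP so stronger rescue from cytokine killing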
# T cruzi repl – T. cruzi replication inhibition | inhibition, % (test concentration not listed) | AID 1885 | T. cruzi beta-gal in NIH3T3, luminescence, 90 h | actives 1.4% (n = 300,000);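 active means mean inhibition across valid replicates above about 55%, limit read from the data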;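 further: signal also drops with host cell toxicity which is not excluded here; 0% = plate median of DMSO wells and 100% = zero luminescence signal; higher percent means less beta-gal luminescence so fewer parasites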
#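 compound dosing = single 50 nL compound addition per well in DMSO | material = NIH/3T3 host cells with β-galactosidase reporter T. cruzi | input = 5,000 host fibroblasts per well | timing = ≥90 h infection period, 3 h prior cell attachment | read-out basis = percent inhibition of parasite-derived β-gal signal | detection = GalScreen β-gal luminescence, detergent lysis, 60 min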
# Mdm2 MdmX PPI – inhibitors of human Mdm2/MdmX interaction | O15151+Q00987 | SaOS-2 split-luciferase Mdm2/MdmX complementation, luminescence | inhibition, % at 8 µM | actives 3% (n = 330,000) | AID 485346;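 active means inhibition of at least 50% at 8 µM in the primary screen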
# Mdm2 MdmX conf – confirmation of human Mdm2/MdmX interaction inhibitors. inhibition, % at 8 µM. Mdm2-MdmX binding, luminescent assay. actives 55% (n = 10,000). shares compounds with Mdm2 MdmX PPI; in the data active means inhibition above about 40%
# FLuc counter – inhibits full-length luciferase, flagging false Mdm2/MdmX hits. shares compounds with Mdm2 MdmX PPI. SaOS-2 full-length luciferase counterscreen, luminescence. inhibition, % at 8 µM. actives 77% (n = 6,200). AID 504607;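 active means mean inhibition at 8 µM reaching about 37%, which flags the compound as non-specific, limit read from the data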;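 further: p53-null SaOS-2 cells with luciferase driven by a doxycycline-inducible promoter; compound on cells about two nights before reading with doxycycline added after day one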
# * hit, by the source's call; u = inconclusive; x = no result shown. A selection: hits, their analogues and other compounds. The true share with any hit is near 5%.
SMILES,UPR CHOP act,UPR XBP1 act,CSC inhib,Beta apoptosis,T cruzi repl,Mdm2 MdmX PPI,Mdm2 MdmX conf,others
CN1C(=O)N(C)C2(c3ccccc3)NC(=O)NC12c1ccccc1 (stereo not drawn),0,-3,-3,-5,-9,24,x,
N=c1c2c(-c3ccccc3)c(-c3ccccc3)n(Cc3ccco3)c2ncn1Cc1ccccc1,35,28,110*,91*,47,100*,62*,FLuc counter=23
CCN(CC)c1ccc2cc(/C(N)=N/NC(=O)c3cccs3)c(=O)oc2c1,27,93*,6,5,6,85*,71*,FLuc counter=84*
CCOC(=O)c1cc(-c2ccccc2)sc1NC(=O)C(C)OC(=O)c1cccnc1Cl (stereo not drawn),7,-1,-8,4,-19,18,x,
N/C(=N\c1nc2ccccc2o1)NC(=O)c1cccc(Cl)c1,8,6,20,10,5,51*,17,
O=C(Nc1ccccc1)c1nc[nH]c1C(=O)NCCN(CCNC(=O)c1[nH]cnc1C(=O)Nc1ccccc1)CCNC(=O)c1[nH]cnc1C(=O)Nc1ccccc1,-1,-1,43,-3,x,62*,9,
COc1cc(C(=O)N/N=C(\C)c2ccccn2)cc(OC)c1OC,-3,-3,64,83*,16,77*,25,
O=C(C[C@@H]1C/C=C\CC[C@H](Cc2ccc(F)cc2)C(=O)OC[C@@H]2CCCN2C1=O)NCCO,2,-2,5,-6,x,13,x,
NC1=NC(=Nc2cccc(Cl)c2)c2ccccc21,4,-2,20,-6,-9,51*,16,
CN(C(=O)COC(=O)c1ccc2ccccc2n1)C1CCS(=O)(=O)C1 (stereo not drawn),-2,-4,-1,0,-2,36,x,
N#Cc1ccc(Nc2nc(-c3ccc(O)cc3O)cs2)cc1C(F)(F)F,6,11,85*,8,x,69*,61*,FLuc counter=55*
Cc1nc2nc(C)c(CCC(=O)N3CCN(c4ccccn4)CC3)c(C)n2n1,1,-2,4,-4,-6,-5,x,
N#CC1=C(N)Oc2cc(N)ccc2C1c1cccc(F)c1 (stereo not drawn),-1,-4,50,6,4,54*,44*,FLuc counter=65*
CCOC(=O)c1c(NC(C)=O)sc2c(OC)c(Br)ccc12,-1,1,-8,3,2,21,x,
Cn1cc(C(=O)c2ccc(Cl)cc2Cl)cc1C(=O)N/N=C(\N)COc1ccc(Cl)cc1Cl,1,-1,-17,19,14,67*,41*,FLuc counter=40*
Cc1ccc(S(=O)(=O)Nc2ccc3c(c2)nc(CCN2CCCC2)n3C)cc1,2,-6,40,27,13,49,x,
CN(C)c1nc(N)nc(CSc2nc3cc(Cl)ccc3o2)n1,7,8,-21,-15,16,-10,x,
CN=c1scc(-c2cccs2)n1/N=C/c1ccc(O)c(O)c1O,18,-6,48,28,-19,-43,x,
Cc1cc(C)c2nc(SCC(=O)Nc3cc(C)on3)c(C)cc2c1,0,0,5,-1,-10,31,x,
O=c1cc(CSc2ccc(Cl)cc2)nc(-c2ccccn2)[nH]1,30,21,94*,80*,59*,89*,78*,FLuc counter=31
COc1ccc(C(CCNCc2ccc(OC(C)C)cc2)c2ccccc2OC)cc1 (stereo not drawn),1,2,101*,76*,52,87*,31,FLuc counter=82*
O=C(O)CCCCCCCCCCP(=O)(c1ccccc1)c1ccccc1,-2,-3,8,-3,23,-32,x,
Cc1ccc(OCC(=O)NNC(=S)NC(=O)c2cccs2)c(C)c1,0,-1,u,6,-8,51*,9,
COc1cc2c(cc1OC)CN(c1nc(CN3CCOCC3)nc3sc4c(c13)CCC(C)C4)CC2 (stereo not drawn),2,3,23,3,4,64*,28,FLuc counter=74*
COc1cc(-c2c(C#N)c(N)nc3c2c(C)nn3-c2ccc(C)c(C)c2)cc(OC)c1OC,4,2,12,14,45,45,x,
SMILES,UPR CHOP act,UPR XBP1 act,CSC inhib,Beta apoptosis,T cruzi repl,Mdm2 MdmX PPI,Mdm2 MdmX conf,others
CC(=O)N1CCOc2ccc(S(=O)(=O)N3CC(C)CC(C)C3)cc21 (stereo not drawn),0,-2,-15,x,0,16,x,
CC(C)=NNc1nc2sc3c(c2c(=O)[nH]1)CC(C)(C)OC3,0,-3,-2,0,-7,13,x,
CCCc1nc2oc3c(NCCN(C)C)ncnc3c2c2c1CCCC2,0,2,7,0,38,56*,60*,FLuc counter=38*
CCOc1ccc(OCCC(=O)Nc2cccc(S(=O)(=O)N3CCCC3)c2)cc1,3,0,x,x,x,10,x,
COc1ccc(C(=O)NCC(c2cccs2)N2CCOCC2)cc1OC (stereo not drawn),0,-2,-5,-6,x,-2,x,
Cc1cc(C)cc(N(C(=O)c2csnn2)C(C(=O)NC2CCCC2)c2cccnc2)c1 (stereo not drawn),0,1,-2,-2,1,-18,x,
Cc1onc(-c2ccccc2Cl)c1C(=O)Nc1cccc2cccnc12,0,0,53,7,10,64*,17,
O=c1[nH]cnc2sc3c(c12)CCC3,-3,-4,3,-1,-12,-5,x,
CC(=O)c1nn(-c2cccc(Br)c2)cc1C(=O)c1ccccc1,0,2,-1,-1,14,16,x,
COc1cc(CNCCN2CCOCC2)ccc1OCc1ccc(Cl)cc1Cl,1,10,x,16,49,53*,20,
COc1ccc(C(C)=O)c(Oc2cc(NN3CCCCC3)c([N+](=O)[O-])cc2[N+](=O)[O-])c1,0,2,27,-6,-3,-11,x,
Oc1[nH]c2ccc(Br)cc2c1N=NC(=S)Nc1ccc(F)cc1,1,0,82*,29,59*,71*,70*,FLuc counter=43*
COc1ccc(/C=C2\C(=O)N(c3c(Cl)cc(Cl)cc3Cl)N=C2NC(=O)c2cccc([N+](=O)[O-])c2)cc1,x,x,-10,-1,x,x,x,
COc1ccc[nH]c1=O,-1,-5,1,0,-4,0,x,
Cc1nn(-c2ccccc2)c(C)c1/C=N/NC(=O)c1cc(C23CC4CC(CC(C4)C2)C3)[nH]n1,8,18,97*,18,50,63*,30,
O=C(NCCS(=O)(=O)NCCCc1ccccc1)c1ccccc1,-2,-2,-5,1,-7,12,x,
N#Cc1cccnc1Oc1ccccc1,1,0,-15,-4,0,14,x,
